Measurements: ChEMBL document CHEMBL4020803, “Structure-based identification of inhibitors targeting obstruction of the HIVgp41 N-heptad repeat trimer” (Bioorg Med Chem Lett, 2017)
Activity calls are given as the source filed them. No cut-off for these calls is given here.

Assays:
[1] = tested on: Human immunodeficiency virus 1; test: Antiviral activity against HIV1 assessed as inhibition of viral entry into human TZM-bl cells at 25 uM preincubated with cells for 1 hr followed by inoculation with 1 hr compound pretreated virus measured 48 hrs post compound wash out by luciferase reporter gene assay relative to control; type: functional; details: for inhibition at 25 µM: Human immunodeficiency virus 1, TZM-bl
Outline: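 HIV-1 made by PEI co-transfection of pNL4-3.HSA.R-E- and pHXB2-env; titer set by X-Gal staining on TZM-bl. TZM-bl seeded 10^4/well a day ahead, pretreated 1 h at 37 °C with 25 μM compound, DMSO or 1 μM C34. Virus (MOI 0.1) preincubated 1 h with the same treatment, added, spinoculated 1,000 × g 1 h RT, 1 h 37 °C, washed, luciferase read at 48 h, normalized.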

[2] = Cytotoxicity against human HL2/3 cells assessed as decrease in cell viability at 25 uM after 6 hrs; type: cell-based; details: hl2/3, 6 h
Outline: (§1)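 Viability measured in the same wells as the fusion read-out, using the combined luciferase/cell-viability kit. TZM-bl and HL2/3 cells were pretreated with 25 μM compound, DMSO or 1 μM C34, then co-cultured 6 h at 37 °C, 5% CO2. Duplicate wells per compound.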

[3] = tested on: Human immunodeficiency virus 1; test: Antiviral activity against VSV-G pseudotyped HIV1 assessed as inhibition of virus entry by cell-based assay; type: functional
Outline: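 VSV-G-pseudotyped HIV-1 (pNL4-3.HSA.R-E- plus pCMV-VSV-G, made by PEI transfection), tested at 25 μM. TZM-bl cells (10^4/well) and MOI 0.1 virus were each pretreated 1 h at 37 °C. Compound medium was replaced with the treated virus, then spinoculation at 1,000 × g for 1 h at room temperature and 1 h at 37 °C. Cells were washed, grown 48 h drug-free, and read by luciferase. Bafilomycin A1 control.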

[4] = tested on: Human immunodeficiency virus 1; test: Inhibition of HIV1 gp41-induced cell-cell fusion between viral protein expressing human HL2/3 cells and TZM-bl target cells at 25 uM preincubated with cells followed by co-incubation for 6 hrs by luciferase reporter gene assay relative to control
Outline: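 TZM-bl receptor cells seeded a day ahead, then TZM-bl and HL2/3 effector cells pretreated with 25 μM compound (DMSO stock diluted in complete medium), DMSO alone (maximum signal) or 1 μM C34 (maximum inhibition); cells co-incubated 6 h at 37 °C, 5% CO2. Fusion read by luciferase in a combined luciferase/viability kit; signal normalized to controls. Duplicate wells per compound.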

TZM = test: Cytotoxicity against human TZM-bl cells assessed as decrease in cell viability at 25 uM after 6 hrs; type: cell-based; outline: as §1

| Structure (SMILES) | inhibition at 25 µM [1] [%] | Activity [2] | inhibition [3] | inhibition [4] [%] | Activity (TZM) | inhibition [1] |
| --- | --- | --- | --- | --- | --- | --- |
| Cn1c(SCC(=O)N/N=C/c2cc(Br)cc(Br)c2O)nc2ccccc21 | > 50 | Non-Toxic | inactive | > 50 | Non-Toxic | – |
| CCn1c(SCC(=O)N/N=C/c2cccc(Oc3ccccc3)c2)nnc1-c1ccc(OC)cc1 | – | – | – | – | – | inactive |
| Cc1ccc(CNC(=O)c2oc3ccc(S(=O)(=O)N4CCC5(CC4)OCCO5)cc3c2C)cc1 | > 50 | Non-Toxic | inactive | > 50 | Non-Toxic | – |
| COc1ccc(-c2cc(C(=O)NCc3ccc(Cl)cc3)n[nH]2)cc1S(=O)(=O)N1CCOCC1 | – | – | – | – | – | inactive |
